Only a selection was taken, and hits are over-represented in it overall.
INS-1E ATP HTS: protection of INS-1E cells from cytokine death, primary screen, ATP luminescence, single point; protection from cytokine-induced ATP loss, % at 10 µM; INS-1E cytokine-induced death, 48 h; normalised: neutral wells 0, positive control 100; 20,000 compounds, 0.1% hits;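 active = mean replicate protection from cytokine-induced ATP loss at least 50% and at least 75% of replicates each reaching 50%; inconclusive = meets only one of the two criteria, mean or replicate share; inactive = fails both the mean and replicate share criteria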
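Material: INS-1E rat cells; Quantity: 8000 cells/well; Buffer or medium: phenol-red-free RPMI with 5% fetal bovine serum; Probe or stimulus: cytokine cocktail of IFN-γ, TNF-α and IL-1β; Compound dosing: single test concentration per compound, delivered by pin transfer; Incubation: 48 h co-treatment, 10 min post-lysis read; Signal: CellTiter-Glo luminescence.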
A1 apoptosis 2: A1 inhibitors via caspase activation, primary screen, cell-based, luminescence, HTS, two replicates; MEF A1-2A-BIM cells, caspase-Glo luminescence, 3 h; percent of clofoctol response, DMSO zero; caspase activation, % (no concentration beside the values); 24,000 tested, under 10 active; AID 2465, 2010; in the data active = caspase activation above about 5.9%; inconclusive = no clear call, values can overlap the other calls; inactive = below about 2.2%
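Evaluation: Caspase-3/7 activity from luminescence increase | Assay system: A1-2A-BIM mouse embryonic fibroblasts | Quantity: 2500 MEF cells/well | Medium: RPMI-1640 plus 10% FBS | Detection: Caspase-Glo 3/7 luminescence, 1 h at room temperature | Dosing: 50 nL compound per well, pinned | Timing: Cells settled overnight, compound exposure 3 h at 37 °C, 5% CO2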
T cruzi HTS: inhibitors of intracellular Trypanosoma cruzi, primary screen, cell-based, plate reader, single point, set 2; intracellular Trypanosoma cruzi in host cells; activity score (inhibition), % at 5.01 µM; 22,000 compounds, 4.9% hits; AID 651903, 2012; in the data active = activity score above about 55%; inconclusive = no clear call, values can overlap the other calls;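 also: parasites and compound incubated about four days before reading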
A number is an active result; n = inactive; u = inconclusive; x = not tested or not shown.

SMILES	INS-1E ATP HTS	A1 apoptosis 2	T cruzi HTS
C[C@H](CO)N1C[C@H](C)[C@@H](CN(C)S(=O)(=O)c2ccc(Cl)cc2)OCCCC[C@H](C)Oc2ccc(NC(=O)c3ccncc3)cc2C1=O	x	n	x
C[C@H]1CN([C@@H](C)CO)C(=O)Cc2cc(NC(=O)Cc3ccccc3)ccc2O[C@H]1CN(C)Cc1ccc(C(F)(F)F)cc1	n	n	68.7
Cc1noc(C)c1S(=O)(=O)Nc1ccc2c(c1)C(=O)N([C@H](C)CO)C[C@H](C)[C@@H](CN(C)Cc1ccc(C(=O)Nc3ccccc3N)cc1)O2	n	n	68
COc1ccc(S(=O)(=O)N(C)C[C@@H]2Oc3c(NC(=O)Nc4cccc5ccccc45)cccc3C(=O)N([C@@H](C)CO)C[C@@H]2C)cc1	n	n	n
Cc1ccc(S(=O)(=O)Nc2ccc3c(c2)CC(=O)N([C@H](C)CO)C[C@@H](C)[C@H](CN(C)CC2CCCCC2)O3)cc1	n	n	85
C[C@H](CO)N1C[C@H](C)[C@H](CN(C)S(=O)(=O)c2ccc(F)cc2)Oc2ccc(NC(=O)Nc3cccc4ccccc34)cc2C1=O	x	x	n
COc1ccc(S(=O)(=O)Nc2ccc3c(c2)CC(=O)N([C@@H](C)CO)C[C@H](C)[C@@H](CN(C)S(=O)(=O)c2ccc(OC)cc2)O3)cc1	n	n	n
C[C@@H]1CN([C@@H](C)CO)C(=O)c2cc(NC(=O)Cn3cnnn3)ccc2O[C@@H]1CN(C)Cc1ccc(Oc2ccccc2)cc1	n	n	n
C[C@H]1CN([C@@H](C)CO)C(=O)c2cccc(NC(=O)CCCCCC(=O)Nc3ccccc3N)c2O[C@H]1CN(C)CC1CCCCC1	n	n	n
COc1ccc([Si](C)(C)[C@@H]2[C@@H](CCn3cc(CCO)nn3)O[C@]3(C(=O)N(c4ccccc4)c4ccccc43)[C@H]2C)cc1	x	12	x
COc1ccc(C#Cc2ccc3c(c2)[C@]2(C(=O)N3)[C@H](C(N)=O)[C@H]3C(=O)O[C@H](c4ccccc4)[C@H](c4ccccc4)N3[C@@H]2c2ccccc2OCCO)cc1	x	n	x
C[C@H](CO)N1C[C@H](C)[C@@H](CN(C)Cc2ccc(-c3ccccc3)cc2)Oc2ccc(NS(C)(=O)=O)cc2CC1=O	x	n	x
O=C(CCCCCCC(=O)N/N=C\c1cccc(Br)c1)NO	68	x	n
C[C@@H]1CN([C@@H](C)CO)C(=O)c2cccc(NC(=O)c3nc4ccccc4s3)c2O[C@@H]1CN(C)S(=O)(=O)c1ccc(F)cc1	n	n	n
C[C@@H]1CN([C@H](C)CO)C(=O)Cc2cc(NC(=O)Nc3ccc(F)cc3)ccc2O[C@H]1CN(C)S(=O)(=O)c1ccc(Cl)cc1	n	n	n
C[C@@H]1CN([C@@H](C)CO)C(=O)Cc2cc(NC(=O)Nc3ccc4c(c3)OCO4)ccc2O[C@@H]1CN(C)Cc1ccc(Oc2ccccc2)cc1	n	x	65
C[C@H]1CN([C@@H](C)CO)C(=O)c2cc(NC(=O)C3CCCCC3)ccc2O[C@@H]1CN(C)S(=O)(=O)c1cn(C)cn1	n	n	n
C[C@H]1CN([C@@H](C)CO)C(=O)Cc2cc(NC(=O)Nc3ccccc3)ccc2O[C@H]1CN(C)Cc1ccc(-c2ccccc2)cc1	n	n	n
Cc1ccc(S(=O)(=O)Nc2ccc3c(c2)CC(=O)N([C@H](C)CO)C[C@@H](C)[C@@H](CN(C)CC2CCCCC2)O3)cc1	n	x	n
C[C@@H]1CN([C@@H](C)CO)C(=O)c2cccc(NC(=O)Nc3ccc(C(F)(F)F)cc3)c2O[C@@H]1CN(C)CC1CCCCC1	n	n	78
C[C@@H]1CN([C@@H](C)CO)C(=O)Cc2cc(NS(=O)(=O)c3cccs3)ccc2O[C@H]1CN(C)S(=O)(=O)c1ccc(Cl)cc1	x	n	x
COc1ccc(NC(=O)Nc2ccc3c(c2)C(=O)N([C@@H](C)CO)C[C@@H](C)[C@@H](CN(C)Cc2ccccc2)O3)cc1	n	n	n
C[C@H](CO)N1C[C@H](C)[C@H](CN(C)Cc2ccc(Cl)c(Cl)c2)Oc2ccc(NS(=O)(=O)c3ccccc3)cc2CC1=O	n	n	n
